Results from ChEMBL document CHEMBL5136958, “The development of HEC-866 and its analogues for the treatment of idiopathic pulmonary fibrosis” (RSC Med Chem, 2021).
Active and inactive are the calls of the source. No cut-off for these calls is given here.

Experiments:
[1] = Half life in dog at 5 mg/kg, po by LC-MS/MS analysis; format: ADME, organism-based, Canis lupus familiaris; conditions: in vivo
[2] = AUClast in Sprague-Dawley rat model of bleomycin-induced pulmonary fibrosis at 2 mg/kg, iv by LC-MS/MS analysis; format: ADME, organism-based; set-up: time 0 - last, dose 2 mg/kg, route iv; conditions: in vivo
In short: (§1)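 Male Sprague-Dawley rats with induced pulmonary fibrosis; single i.v. (2.0 mg kg⁻¹) or p.o. (5.0 mg kg⁻¹) administration. Plasma samples stored at −70 °C; the supernatant was analysed by LC-MS/MS for PK parameters.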

Cytochrome P450 2D6 = Cytochrome P450 2D6 (Homo sapiens, UniProt P10635); experiment: Inhibition of CYP2D6 in human liver microsomes by LC-MS/MS analysis; format: ADME, Microsome
In short: (§2)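 Human microsomes incubated with CYP-specific substrates (1A2, 2C9, 2C19, 2D6, 3A4) and test compound at 0.0–10 μM; IC50 determined.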

[3] = Half life in dog liver microsomes by LC-MS/MS analysis; format: ADME, Canis lupus familiaris, Microsome
In short: (§3)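 Liver microsomes (human, monkey, dog, rat, mouse) incubated with test compound at 37 °C with NADPH cofactor; samples at 0, 5, 15, 30, 60 min for half-life and in vitro CLint.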

[4] = Cmax in dog at 5 mg/kg, po by LC-MS/MS analysis; format: ADME, organism-based, Canis lupus familiaris; set-up: dose 5 mg/kg, route po; conditions: in vivo
[5] = Mutagenecity in Salmonella typhimurium TA100 at 7.8 to 1000 ug measured after 2 to 3 days by mini-Ames test; format: toxicity, Salmonella enterica subsp. enterica serovar Typhimurium; conditions: dose lower 7.8 µg, time lower 2 day, dose upper 1000 µg, time upper 3 day
In short: (§4)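 Bacterial reverse mutation assay scoring reverse gene mutations at the histidine locus in Salmonella typhimurium strains TA98 and TA100.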

[6] = Oral bioavailability in dog at 5 mg/kg by LC-MS/MS analysis; format: ADME, organism-based, Canis lupus familiaris; conditions: in vivo
[7] = Half life in rat liver microsomes by LC-MS/MS analysis; format: ADME, Microsome; in short: as §3
[8] = Half life in Sprague-Dawley rat model of bleomycin-induced pulmonary fibrosis at 2 mg/kg, iv by LC-MS/MS analysis; format: ADME, organism-based; conditions: in vivo; in short: as §1
[9] = Clearance in dog at 1 mg/kg, iv by LC-MS/MS analysis; format: ADME, organism-based, Canis lupus familiaris; conditions: in vivo
Rattus norvegicus [10] = experiment: Antifibrotic activity against bleomycin-induced pulmonary fibrosis in Sprague-Dawley rat assessed as reduction in lung hydroxyproline content at 6 mg/kg, po administered daily for 1 to 14 days starting from post bleomycin stimulation; format: functional, organism-based; conditions: time 1-14 day
[11] = Intrinsic clearance in monkey liver microsomes by LC-MS/MS analysis; format: ADME, Macaca mulatta, Microsome; conditions: rhesus monkey, read-out: CLH
In short: (§5)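 Liver microsomes were incubated with the compound at 37 °C with NADPH as cofactor and sampled at 0, 5, 15, 30 and 60 min. Half-life (min) and in vitro CLint (mL min⁻¹ kg) were derived from these samples.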

[12] = Oral bioavailability in Sprague-Dawley rat model of bleomycin-induced pulmonary fibrosis at 5 mg/kg by LC-MS/MS analysis; format: ADME, organism-based; conditions: in vivo
In short: (§6)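 Male Sprague-Dawley rats with induced pulmonary fibrosis were dosed 2.0 mg kg⁻¹ i.v. or 5.0 mg kg⁻¹ p.o. Plasma was stored at -70 °C, and the supernatant was analysed by LC-MS/MS.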

[13] = Half life in mouse liver microsomes by LC-MS/MS analysis; format: ADME, Microsome; in short: as §3
[14] = Intrinsic clearance in dog liver microsomes by LC-MS/MS analysis; format: ADME, Canis lupus familiaris, Microsome; conditions: read-out: CLH; in short: as §3
[15] = AUClast in dog at 5 mg/kg, po by LC-MS/MS analysis; format: ADME, organism-based, Canis lupus familiaris; set-up: time 0 - last, dose 5 mg/kg, route po; conditions: in vivo
[16] = Half life in monkey liver microsomes by LC-MS/MS analysis; format: ADME, Macaca mulatta, Microsome; conditions: rhesus monkey; in short: as §3
[17] = AUClast in Sprague-Dawley rat model of bleomycin-induced pulmonary fibrosis at 5 mg/kg, po by LC-MS/MS analysis; format: ADME, organism-based; set-up: time 0 - last, dose 5 mg/kg, route po; conditions: in vivo; in short: as §1
[18] = Volume of distribution at steady state in Sprague-Dawley rat model of bleomycin-induced pulmonary fibrosis at 2 mg/kg, iv by LC-MS/MS analysis; format: ADME, organism-based; conditions: in vivo, read-out: Vdss; in short: as §6
HFL1 [19] = experiment: Antifibrotic activity in TGF-beta1-induced HFL1 cell injury assessed as down regulation of collagen 3 mRNA expression at 0.625 to 10 uM measured after 24 hrs by RT-PCR analysis; format: functional, cell-based; conditions: Homo sapiens, dose 0.625-10 µM
In short: (§7)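 TGF-β1-induced HFL-1 cells treated 24 h (test range 0.625–10 μM; comparator 3 mM); collagen 1 and collagen 3 mRNA measured by RT-PCR; mean of n = 3.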

[20] = Half life in dog at 1 mg/kg, iv by LC-MS/MS analysis; format: ADME, organism-based, Canis lupus familiaris; conditions: in vivo
[21] = Intrinsic clearance in human liver microsomes by LC-MS/MS analysis; format: ADME, Microsome; conditions: read-out: CLH; in short: as §3
[22] = Mutagenecity in Salmonella typhimurium TA98 at 7.8 to 1000 ug measured after 2 to 3 days by mini-Ames test; format: toxicity, Salmonella enterica subsp. enterica serovar Typhimurium; conditions: dose lower 7.8 µg, time lower 2 day, dose upper 1000 µg, time upper 3 day; in short: as §4
Cytochrome P450 1A2 = molecular target: T1, Cytochrome P450 1A2 (Homo sapiens, UniProt P05177); experiment: Inhibition of CYP1A2 in human liver microsomes by LC-MS/MS analysis; format: ADME, Microsome; in short: as §2
T1 sequence (P05177 whole entry): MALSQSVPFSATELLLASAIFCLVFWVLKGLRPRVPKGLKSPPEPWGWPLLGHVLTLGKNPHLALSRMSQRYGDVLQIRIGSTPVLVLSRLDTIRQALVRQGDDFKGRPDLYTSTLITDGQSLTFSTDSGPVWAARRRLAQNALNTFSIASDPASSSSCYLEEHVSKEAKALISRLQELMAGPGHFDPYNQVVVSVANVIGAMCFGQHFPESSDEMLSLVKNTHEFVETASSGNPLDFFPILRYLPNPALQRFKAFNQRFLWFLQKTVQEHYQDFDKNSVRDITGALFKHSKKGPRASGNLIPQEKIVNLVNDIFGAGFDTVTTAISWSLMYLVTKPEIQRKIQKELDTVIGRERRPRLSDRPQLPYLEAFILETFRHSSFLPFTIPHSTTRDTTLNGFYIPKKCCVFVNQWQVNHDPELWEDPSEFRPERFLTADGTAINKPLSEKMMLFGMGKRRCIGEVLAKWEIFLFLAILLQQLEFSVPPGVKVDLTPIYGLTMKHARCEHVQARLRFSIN

[23] = Half life in human liver microsomes by LC-MS/MS analysis; format: ADME, Microsome; in short: as §3
[24] = Intrinsic clearance in mouse liver microsomes by LC-MS/MS analysis; format: ADME, Microsome; conditions: read-out: CLH; in short: as §5
Rattus norvegicus [25] = experiment: Antifibrotic activity against bleomycin-induced pulmonary fibrosis in po dosed Sprague-Dawley rat assessed as reduction in histopathological changes administered daily for 1 to 14 days starting from post bleomycin stimulation by H and E staining based assay; format: functional, organism-based; conditions: dose 2-6 mg/kg, time 1-14 day, DDE = dose-dependent effect
In short: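 Bleomycin-induced lung fibrosis in SD rats; oral dosing daily from day 1 for 14 days; saline for sham and bleomycin groups; comparator 100 mg kg⁻¹ d, test doses 2 and 6 mg kg⁻¹ d; lung pathology assessed by HE histology.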

HFL1 [26] = experiment: Antifibrotic activity in TGF-beta1-induced HFL1 cell injury assessed as down regulation of collagen 1 mRNA expression at 0.625 to 10 uM measured after 24 hrs by RT-PCR analysis; format: functional, cell-based; conditions: Homo sapiens, dose 0.625-10 µM; in short: as §7
HFL1 [27] = experiment: Antifibrotic activity in TGF-beta1-induced HFL1 cell injury assessed as alpha-SMA expression at 5 uM measured after 48 hrs by Western blot analysis (reference value: 100%); format: functional, Homo sapiens
In short: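 HFL-1 cells stimulated with TGF-β1; α-SMA protein detected by Western blot with anti-α-SMA antibody, normalised to tubulin; mean of n = 3.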

Cytochrome P450 2D6, sequence (P10635 whole entry): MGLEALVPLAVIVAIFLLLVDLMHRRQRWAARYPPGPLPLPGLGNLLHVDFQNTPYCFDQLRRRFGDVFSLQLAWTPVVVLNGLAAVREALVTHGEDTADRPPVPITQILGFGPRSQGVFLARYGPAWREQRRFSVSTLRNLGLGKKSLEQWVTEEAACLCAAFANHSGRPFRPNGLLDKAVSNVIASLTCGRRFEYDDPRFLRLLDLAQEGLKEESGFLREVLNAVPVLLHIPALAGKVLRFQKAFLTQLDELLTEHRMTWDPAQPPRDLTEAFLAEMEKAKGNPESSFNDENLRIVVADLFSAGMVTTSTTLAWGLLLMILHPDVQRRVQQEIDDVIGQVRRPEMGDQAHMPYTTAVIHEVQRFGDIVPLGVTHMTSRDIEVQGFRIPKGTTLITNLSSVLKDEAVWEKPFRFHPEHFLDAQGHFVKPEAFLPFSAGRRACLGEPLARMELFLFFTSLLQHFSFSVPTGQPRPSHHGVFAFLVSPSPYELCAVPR

Q: What does the source list for `Cc1cc(=O)n(-c2ccc(N3CCC(Cc4ccc(Cl)c(F)c4)CC3)c(Cl)c2)c(C)n1`?
A: half-life [1]: 27 h; AUC(0-t) [2]: 4280 ng·h/mL; IC50 (Cytochrome P450 2D6): > 10 µM; half-life [3]: 4.93 h; Cmax [4]: 628 ng/mL; Activity [5]: Non-Toxic; bioavailability [6]: 15%; half-life [7]: 1.71 h; half-life [8]: 26 h; clearance [9]: 1.67 mL/min/kg; Activity (Rattus norvegicus [10]): Active; CLint scaled [11]: 48.6 mL/min/kg; bioavailability [12]: 105%; half-life [13]: 1.18 h; CLint scaled [14]: 11.7 mL/min/kg; AUC(0-t) [15]: 5910 ng·h/mL; half-life [16]: 0.695 h; AUC(0-t) [17]: 11200 ng·h/mL; Vd [18]: 8.2 L/kg; Activity (HFL1 [19]): Active; half-life [20]: 11 h; CLint scaled [21]: 16.7 mL/min/kg; Activity [22]: Non-Toxic; IC50 (Cytochrome P450 1A2): > 10 µM; half-life [23]: 1.73 h; CLint scaled [24]: 77 mL/min/kg; Activity (Rattus norvegicus [25]): Dde; Activity (HFL1 [26]): Active; Activity (HFL1 [27]): 72.56%
